This passage reports IC50 and EFTPC results from ChEMBL document CHEMBL3430321, “Simulation of multiple ion channel block provides improved early prediction of compounds' clinical torsadogenic risk” (Cardiovasc Res, 2011).

Series [1] deals with T1, Voltage-gated inwardly rectifying potassium channel KCNH2 (Homo sapiens, UniProt Q12809). Nature of the series: (§1) Inhibition of hERG K channel. In kind it is functional. The gist of the method:
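IKr block assessed from concentration–response curves in HEK-293 cells stably transfected with hERG cDNA, giving IC50 values.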
For orientation: The hERG channel carries a current that helps repolarise heart muscle cells.

In series [2] the target is Sodium channel alpha subunit. Put plainly: Inhibition of Na channel (species unknown). In kind it is functional.
Series [3] is described as follows: (§2) Effective free therapeutic plasma concentration (EFTPC): the concentration of unbound compund in the blood plasma at therapeutic dose (mean of range). In kind it is ADME, organism-based. The following applies: human, in vivo.
Series [4] deals with Voltage-gated L-type calcium channel (Homo sapiens, UniProt Q13936+Q13698+Q01668+O60840). Nature of the series: Inhibition of voltage-gated L-type Ca channel (species unknown). In kind it is functional.
In series [5] the target is Sodium channel protein type 5 subunit alpha (Homo sapiens, UniProt Q14524). Nature of the series: Inhibition of sodium current measured using whole-cell patch clamp experiments in HEK-293 cells stably transfected with hNaV1.5 cDNA. In kind it is functional, cell-based, HEK293.
Sodium channel protein type 5 subunit alpha, sequence (Q14524 whole entry): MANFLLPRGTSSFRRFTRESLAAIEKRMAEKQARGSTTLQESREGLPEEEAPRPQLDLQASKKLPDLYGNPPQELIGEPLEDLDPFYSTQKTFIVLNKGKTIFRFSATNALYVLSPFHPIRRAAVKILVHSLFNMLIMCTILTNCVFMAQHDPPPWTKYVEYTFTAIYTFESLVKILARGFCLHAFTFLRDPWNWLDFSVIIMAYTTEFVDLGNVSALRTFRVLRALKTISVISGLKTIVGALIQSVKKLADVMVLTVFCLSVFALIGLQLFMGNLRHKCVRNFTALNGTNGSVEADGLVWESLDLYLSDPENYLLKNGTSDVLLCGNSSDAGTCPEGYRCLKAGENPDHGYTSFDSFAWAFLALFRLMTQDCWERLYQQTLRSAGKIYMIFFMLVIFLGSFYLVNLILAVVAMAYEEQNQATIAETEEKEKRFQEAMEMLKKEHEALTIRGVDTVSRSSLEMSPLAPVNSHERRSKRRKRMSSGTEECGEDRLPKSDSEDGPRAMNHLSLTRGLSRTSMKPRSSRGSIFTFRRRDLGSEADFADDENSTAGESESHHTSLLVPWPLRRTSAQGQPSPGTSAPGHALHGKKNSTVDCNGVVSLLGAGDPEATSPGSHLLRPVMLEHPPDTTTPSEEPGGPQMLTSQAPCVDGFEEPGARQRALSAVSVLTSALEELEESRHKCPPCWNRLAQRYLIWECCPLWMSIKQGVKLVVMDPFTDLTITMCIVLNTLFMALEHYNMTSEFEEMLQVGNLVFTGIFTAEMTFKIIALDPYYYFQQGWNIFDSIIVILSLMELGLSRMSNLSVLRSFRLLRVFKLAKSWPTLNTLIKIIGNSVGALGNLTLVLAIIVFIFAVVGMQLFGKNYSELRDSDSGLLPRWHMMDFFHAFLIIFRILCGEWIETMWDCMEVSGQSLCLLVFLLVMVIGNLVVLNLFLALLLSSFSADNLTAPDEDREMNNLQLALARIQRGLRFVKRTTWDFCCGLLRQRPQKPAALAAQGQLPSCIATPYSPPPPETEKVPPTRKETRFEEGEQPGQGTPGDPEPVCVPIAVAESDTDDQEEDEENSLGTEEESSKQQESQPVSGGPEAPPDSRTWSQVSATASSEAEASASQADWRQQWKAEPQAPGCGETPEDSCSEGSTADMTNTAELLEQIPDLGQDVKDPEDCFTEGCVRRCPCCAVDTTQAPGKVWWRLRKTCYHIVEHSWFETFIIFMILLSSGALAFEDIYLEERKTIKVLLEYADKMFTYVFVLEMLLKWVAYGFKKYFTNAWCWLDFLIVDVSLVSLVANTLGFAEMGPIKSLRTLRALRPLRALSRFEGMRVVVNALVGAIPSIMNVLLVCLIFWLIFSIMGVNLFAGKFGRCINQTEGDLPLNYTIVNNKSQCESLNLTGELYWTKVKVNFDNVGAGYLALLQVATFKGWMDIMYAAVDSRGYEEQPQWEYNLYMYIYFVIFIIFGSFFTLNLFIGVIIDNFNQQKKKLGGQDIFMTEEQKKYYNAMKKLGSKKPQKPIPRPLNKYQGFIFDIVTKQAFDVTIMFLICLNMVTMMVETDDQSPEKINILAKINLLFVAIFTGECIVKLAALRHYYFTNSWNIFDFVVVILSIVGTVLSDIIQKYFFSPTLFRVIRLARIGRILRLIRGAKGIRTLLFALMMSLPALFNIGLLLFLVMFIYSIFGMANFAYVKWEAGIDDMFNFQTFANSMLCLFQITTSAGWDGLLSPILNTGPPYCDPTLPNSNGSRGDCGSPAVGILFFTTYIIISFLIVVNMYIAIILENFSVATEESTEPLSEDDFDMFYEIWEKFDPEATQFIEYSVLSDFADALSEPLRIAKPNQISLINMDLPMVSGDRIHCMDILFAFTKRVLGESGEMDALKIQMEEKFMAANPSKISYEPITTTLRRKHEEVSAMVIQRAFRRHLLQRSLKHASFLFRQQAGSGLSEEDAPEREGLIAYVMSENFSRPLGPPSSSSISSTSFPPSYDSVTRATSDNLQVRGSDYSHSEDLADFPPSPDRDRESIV
In series [6] the target is Voltage-dependent L-type calcium channel subunit alpha-1C (Cavia porcellus, UniProt O35505). Nature of the series: Inhibition of calcium current (ICaL) measured using whole-cell patch clamp experiments in isolated guinea pig ventricular myocytes. In kind it is functional, tissue-based, Heart, Ventricular myocyte. Background: Patch clamp records ionic current or voltage across a cell membrane.
Voltage-dependent L-type calcium channel subunit alpha-1C, sequence (O35505 whole entry): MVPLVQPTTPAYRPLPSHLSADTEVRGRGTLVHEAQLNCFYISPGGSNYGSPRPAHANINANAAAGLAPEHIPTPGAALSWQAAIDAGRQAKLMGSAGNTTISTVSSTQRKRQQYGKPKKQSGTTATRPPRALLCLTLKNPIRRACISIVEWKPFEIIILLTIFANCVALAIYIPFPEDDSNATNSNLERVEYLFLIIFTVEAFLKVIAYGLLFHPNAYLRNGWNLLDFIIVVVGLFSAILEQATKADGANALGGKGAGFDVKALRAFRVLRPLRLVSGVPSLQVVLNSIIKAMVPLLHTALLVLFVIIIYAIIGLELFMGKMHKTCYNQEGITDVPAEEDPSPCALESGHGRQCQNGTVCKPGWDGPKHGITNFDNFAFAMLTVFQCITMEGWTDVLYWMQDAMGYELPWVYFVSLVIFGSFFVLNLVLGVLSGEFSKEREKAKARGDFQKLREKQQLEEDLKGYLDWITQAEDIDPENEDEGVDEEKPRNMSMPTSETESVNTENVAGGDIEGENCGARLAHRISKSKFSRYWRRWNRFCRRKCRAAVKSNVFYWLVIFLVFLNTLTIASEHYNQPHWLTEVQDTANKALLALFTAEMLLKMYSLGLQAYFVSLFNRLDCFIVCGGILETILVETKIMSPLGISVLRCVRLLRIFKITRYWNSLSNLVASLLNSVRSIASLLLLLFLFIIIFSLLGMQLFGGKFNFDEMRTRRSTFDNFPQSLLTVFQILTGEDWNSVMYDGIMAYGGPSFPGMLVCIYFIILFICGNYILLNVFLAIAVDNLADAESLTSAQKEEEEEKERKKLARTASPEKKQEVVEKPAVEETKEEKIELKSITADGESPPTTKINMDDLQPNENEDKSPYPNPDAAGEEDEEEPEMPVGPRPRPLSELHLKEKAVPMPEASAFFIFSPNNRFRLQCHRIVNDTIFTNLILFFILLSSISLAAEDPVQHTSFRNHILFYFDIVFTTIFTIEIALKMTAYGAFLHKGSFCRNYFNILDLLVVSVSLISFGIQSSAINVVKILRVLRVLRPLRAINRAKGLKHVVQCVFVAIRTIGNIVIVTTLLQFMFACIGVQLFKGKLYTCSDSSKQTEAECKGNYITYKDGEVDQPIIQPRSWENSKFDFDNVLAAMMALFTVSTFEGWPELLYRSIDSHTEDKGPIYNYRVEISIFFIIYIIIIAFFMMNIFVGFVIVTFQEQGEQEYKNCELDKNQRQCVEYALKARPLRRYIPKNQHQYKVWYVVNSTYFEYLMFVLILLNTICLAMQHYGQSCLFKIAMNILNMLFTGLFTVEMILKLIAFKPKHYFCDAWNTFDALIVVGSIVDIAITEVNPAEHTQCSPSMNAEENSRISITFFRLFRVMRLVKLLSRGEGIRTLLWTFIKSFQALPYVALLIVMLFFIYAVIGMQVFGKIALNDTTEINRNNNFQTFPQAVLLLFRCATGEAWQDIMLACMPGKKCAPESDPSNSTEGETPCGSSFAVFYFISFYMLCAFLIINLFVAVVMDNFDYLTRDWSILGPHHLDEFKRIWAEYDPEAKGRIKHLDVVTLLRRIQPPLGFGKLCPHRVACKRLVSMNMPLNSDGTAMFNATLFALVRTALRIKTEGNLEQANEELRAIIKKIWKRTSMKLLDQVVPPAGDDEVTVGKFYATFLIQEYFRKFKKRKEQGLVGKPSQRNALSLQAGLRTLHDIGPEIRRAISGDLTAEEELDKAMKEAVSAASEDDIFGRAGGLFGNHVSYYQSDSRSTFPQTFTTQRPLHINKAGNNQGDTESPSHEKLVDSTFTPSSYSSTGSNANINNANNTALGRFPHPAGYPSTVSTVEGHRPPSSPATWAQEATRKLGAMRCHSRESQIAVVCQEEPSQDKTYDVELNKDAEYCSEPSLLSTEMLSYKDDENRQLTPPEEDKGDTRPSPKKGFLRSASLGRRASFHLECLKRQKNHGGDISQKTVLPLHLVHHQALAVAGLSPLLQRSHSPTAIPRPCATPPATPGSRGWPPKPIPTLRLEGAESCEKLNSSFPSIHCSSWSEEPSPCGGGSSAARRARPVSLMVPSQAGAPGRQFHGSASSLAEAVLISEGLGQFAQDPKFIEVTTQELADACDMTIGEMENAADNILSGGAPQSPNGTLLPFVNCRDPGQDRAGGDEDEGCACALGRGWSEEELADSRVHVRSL

The target of series [7] is T1, Voltage-gated inwardly rectifying potassium channel KCNH2. The description is as §1.
The nature of series [8]: as §2. The note with it: human, in vivo.
Series [9] addresses T1, Voltage-gated inwardly rectifying potassium channel KCNH2. Put plainly: Inhibition of potassium current (Ikr) measured using whole-cell patch clamp experiments in HEK-293 cells stable transfected with hERG cDNA. In kind it is functional, cell-based, HEK293. The gist of the method: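 IKr concentration–response curves were recorded in HEK-293 cells stably expressing hERG cDNA.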

One may read the IC50 as the concentration that inhibits the measured activity by half. As to `C1CCC2(C1)C1CN(CC3CC3)CC2CN(CC2CC2)C1`, the IC50 in [1] is 2.5 µM; in series [2], 20 µM. Also, the EFTPC in [3] was found to be 80 nM. For `CC[C@H]1[C@@H]2C[C@H]3[C@@H]4N(C)c5ccccc5[C@]45C[C@@H]([C@@H]2[C@H]5O)N3[C@@H]1O` [AJMALINE] the same measures were 1.04 µM, […] and 900 nM.

Regarding `CN(C)CCC=C1c2ccccc2CCc2ccccc21` [AMITRIPTYLINE], the IC50 in [4] is 11.6 µM; in series [2] it was 20 µM. In turn, `CC(C)COCC(CN(Cc1ccccc1)c1ccccc1)N1CCCC1` (centres undefined) [BEPRIDIL] registered an EFTPC in series [3] of 21.5 nM. The IC50 in series [5] came out at 3.7 µM; in series [6] it was 0.211 µM. With `CN(C)CCCN1c2ccccc2Sc2ccc(Cl)cc21` [CHLORPROMAZINE], the IC50 in series [2] was found to be 4.3 µM. For the same compound, the EFTPC in series [3] is on record as 20.5 nM. Turning to `c1ccc(C2(c3ccccc3)CC2C2=NCCN2)cc1` (centres undefined) [CIFENLINE], the IC50 was 30 µM in series [4] and 7.8 µM in series [2]. The compound also yielded an EFTPC in series [3] of 739 nM. Consider `COc1cc(N)c(Cl)cc1C(=O)NC1CCN(CCCOc2ccc(F)cc2)CC1OC` (centres undefined) [CISAPRIDE], for which the EFTPC in series [3] stood at 3.75 nM. This compound came in with an IC50 in series [5] of 14.7 µM. For `CNCCCN1c2ccccc2CCc2ccccc21` [DESIPRAMINE], the EFTPC in [3] is on record as 67.5 nM. For the compound `COc1ccc([C@@H]2Sc3ccccc3N(CCN(C)C)C(=O)[C@@H]2OC(C)=O)cc1` [DILTIAZEM], the IC50 in series [2] was 9 µM. The compound further displayed an EFTPC in series [3] of 87.5 nM. Compound `CN(CCOc1ccc(NS(C)(=O)=O)cc1)CCc1ccc(NS(C)(=O)=O)cc1` [DOFETILIDE] came in with an IC50 in series [2] of 300 µM. The compound also gave an EFTPC in series [3] of 1.2 nM. The compound `COCCCC/C(=N\OCCN)c1ccc(C(F)(F)F)cc1` [FLUVOXAMINE] had an EFTPC in series [3] of 196 nM. The IC50 in series [6] was 4.9 µM. In series [3], `O=C(CCCN1CCC(O)(c2ccc(Cl)cc2)CC1)c1ccc(F)cc1` [HALOPERIDOL] came in with an EFTPC of 2.4 nM. For the compound `CN(C)CCCN1c2ccccc2CCc2ccccc21` [IMIPRAMINE], the IC50 in series [4] amounted to 8.3 µM; in series [2], 3.6 µM. In addition, in series [3], the EFTPC is reported as 70.5 nM. Regarding `Cc1cccc(C)c1OCC(C)N` (centres undefined) [MEXILETINE], the IC50 in series [7] is over 10 µM. Turning to `COCC(=O)O[C@]1(CCN(C)CCCc2nc3ccccc3[nH]2)CCc2cc(F)ccc2[C@@H]1C(C)C` [MIBEFRADIL], the EFTPC in [3] was 9 nM. In series [8], `COC(=O)C1=C(C)NC(C)=C(C(=O)OC)C1c1ccccc1[N+](=O)[O-]` [NIFEDIPINE] showed an EFTPC of 5.4 nM. Take `CCOC(=O)C1=C(C)NC(C)=C(C(=O)OC)C1c1cccc([N+](=O)[O-])c1` (centres undefined) [NITRENDIPINE]: the IC50 in series [2] came out at 36 µM. The EFTPC in series [3] worked out at 1.56 nM. As to `O=C1NC(=O)C(c2ccccc2)(c2ccccc2)N1` [PHENYTOIN], the EFTPC in series [3] is reported as 4250 nM. Further, the IC50 in series [5] came to 49 µM. The compound `O=c1[nH]c2ccccc2n1C1CCN(CCCC(c2ccc(F)cc2)c2ccc(F)cc2)CC1` [PIMOZIDE] registered an IC50 in series [2] of 0.054 µM. This compound also yielded an EFTPC in series [3] of 0.55 nM. With `CC(Cc1ccccc1)NCCC(c1ccccc1)c1ccccc1` (centres undefined) [PRENYLAMINE], the EFTPC in series [3] turned out to be 13 nM. Further, the figures for the IC50 in series [5], in series [9] and in [6] were 2.52 µM, 0.065 µM and 1.24 µM, respectively. On to `CC(C)NCC(O)COc1cccc2ccccc12` (centres undefined) [PROPRANOLOL], for which the EFTPC in series [3] was determined as 19 nM. `Cc1nc2n(c(=O)c1CCN1CCC(c3noc4cc(F)ccc34)CC1)CCCC2` [RISPERIDONE] came in with an EFTPC in series [3] of 1.21 nM. On to `O=C1NCCN1CCN1CCC(c2cn(-c3ccc(F)cc3)c3ccc(Cl)cc23)CC1` [SERTINDOLE], for which the IC50 was determined as 8.9 µM in series [4] and 2.3 µM in [2]. Further, the EFTPC in series [3] stood at 0.8 nM. As for `CC(C)(C)c1ccc(C(O)CCCN2CCC(C(O)(c3ccccc3)c3ccccc3)CC2)cc1` (centres undefined) [TERFENADINE], the EFTPC in [3] came out at 4.55 nM. Consider `CSc1ccc2c(c1)N(CCC1CCCCN1C)c1ccccc1S2` (centres undefined) [THIORIDAZINE], for which the EFTPC in [3] worked out at 593.5 nM.
